Bioassay records as filed in PubChem BioAssay.
Compounds with a hit are over-represented: about 2.5% of the library has one in this group of screens.
Pemphigus Ab inh – blocks pemphigus antibody binding to human desmoglein-3 | actives 0.48% (n = 310,000) | P32926 | DSG3-coupled beads, scFv-anti-DSG3-GFP binding, flow cytometry; active compounds read low | AID 588358 | binding (percent of control), % at 10 µM;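 active = binding more than 3 SD below its plate's average and above zero; inconclusive = below that plate limit but binding exactly zero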;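 note: hits lower antibody fragment binding to DSG3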
TRPC4 act – TRPC4 (mouse) channel activation; Q9QUQ5; HEK293 TRPC4beta/mu-opioid, Fluo4 calcium fluorescence; active compounds read high; B-score at 10 µM; actives 0.49% (n = 310,000); AID 2237;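 active = B-score above 5 SD of library B-scores, and initial fluorescence ratio not above library mean plus 5 SD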;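 note: positive B-score marks a calcium rise read as TRPC4 activation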
Target sequence (Q9QUQ5 whole entry, looked up): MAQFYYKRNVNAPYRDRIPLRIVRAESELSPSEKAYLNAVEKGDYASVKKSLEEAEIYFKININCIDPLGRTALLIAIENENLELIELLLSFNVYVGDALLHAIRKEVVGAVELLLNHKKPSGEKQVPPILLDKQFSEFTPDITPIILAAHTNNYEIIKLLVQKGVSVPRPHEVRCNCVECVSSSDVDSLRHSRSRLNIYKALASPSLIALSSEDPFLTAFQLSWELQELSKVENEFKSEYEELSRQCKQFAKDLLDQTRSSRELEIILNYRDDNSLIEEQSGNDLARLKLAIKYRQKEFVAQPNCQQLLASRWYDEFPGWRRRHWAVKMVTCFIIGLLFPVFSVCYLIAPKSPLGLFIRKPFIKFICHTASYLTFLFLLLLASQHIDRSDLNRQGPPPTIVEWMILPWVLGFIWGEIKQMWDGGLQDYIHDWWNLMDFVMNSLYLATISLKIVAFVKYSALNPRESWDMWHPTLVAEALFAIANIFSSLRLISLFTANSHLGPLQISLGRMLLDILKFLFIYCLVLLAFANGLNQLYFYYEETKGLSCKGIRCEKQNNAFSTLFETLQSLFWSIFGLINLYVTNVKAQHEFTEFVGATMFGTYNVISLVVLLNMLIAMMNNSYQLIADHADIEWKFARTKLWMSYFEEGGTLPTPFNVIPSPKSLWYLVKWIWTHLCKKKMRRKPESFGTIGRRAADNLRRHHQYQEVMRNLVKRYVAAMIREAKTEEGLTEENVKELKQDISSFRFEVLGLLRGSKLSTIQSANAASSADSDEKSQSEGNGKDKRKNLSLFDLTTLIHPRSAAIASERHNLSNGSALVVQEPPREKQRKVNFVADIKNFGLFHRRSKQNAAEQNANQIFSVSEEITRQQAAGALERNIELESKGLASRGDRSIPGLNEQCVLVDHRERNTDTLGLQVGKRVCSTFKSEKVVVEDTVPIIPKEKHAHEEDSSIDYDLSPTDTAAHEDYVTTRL
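Test system: HEK293 cells stably co-expressing mouse TRPC4beta and mu-opioid receptor | Schedule: Fluo4 dye loading 45 min at room temperature, 110 s recording | Measured by: Kinetic Fluo4 calcium fluorescence, 5 s baseline at 1 Hz | Evaluation: B score of integrated ratio | Controls: Buffer (low) and maximal DAMGO (high)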
TRPC6 inh – mouse TRPC6 channel inhibition. actives 1.1% (n = 310,000). AID 2553. HEK293-TRPC6, membrane potential dye, ACh-evoked depolarization; active compounds read low. B-score at 10 µM. Q61143;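 active = B-score under library mean minus 3 SD, initial fluorescence not abnormally high, positive integrated signal ratio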;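 note: B-score derived from integrated fluorescence ratio over the kinetic read; more negative B-score means stronger inhibition of depolarization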
TRPC4 block – inhibitors of mouse TRPC4 channel; Q9QUQ5; HEK293 TRPC4beta/mu-opioid, DAMGO-evoked Fluo4 calcium flux; active compounds read low; B-score at 10 µM; actives 0.39% (n = 300,000); AID 2247;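 active = B-score over 3 SD under the library average, no early fluorescence shift, positive overall ratio signal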
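test system = HEK293 cells with stable TRPC4beta plus mu-opioid receptor expression | detection = Fluo4 Ca2+ flux fluorescence | read-out = integrated fluorescence ratio relative to baseline, converted to per-well B score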
TRPC6 activator – activates the mouse TRPC6 cation channel; Q61143; HEK293-TRPC6 membrane potential dye fluorescence; active compounds read high; B-score at 10 µM; actives 0.13% (n = 310,000); AID 2550;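 active = B-score of the integrated fluorescence ratio above library mean plus 3 SD, and starting fluorescence ratio within library mean plus 5 SD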;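 note: higher score means more depolarization so channel activation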
TRPC4 potent – allosterically enhances the mouse TRPC4 cation channel | Q9QUQ5 | HEK293 TRPC4beta/mu-opioid, DAMGO EC20, Fluo-4 Ca2+ flux; active compounds read high | B-score at 10 µM | actives 0.42% (n = 310,000);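 active = B-score of calcium response area above 5 SD of library B-scores, with initial fluorescence ratio within 5 SD of library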;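 note: B-score of integrated fluorescence ratio over time as area under calcium response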
The depositor's hits bear a star; i = inactive; u = inconclusive; x = not tested or not shown.

SMILES	Pemphigus Ab inh	TRPC4 act	TRPC6 inh	TRPC4 block	TRPC6 activator	TRPC4 potent
O=C(CSc1ccccn1)Nc1nonc1[N+](=O)[O-]	115.8	i	i	i	i	i
C[C@H]1[C@H](C)CC[C@]2(C(=O)O)CC[C@]3(C)C(=CC[C@@H]4[C@@]5(C)C[C@@H](O)[C@H](O)C(C)(C)[C@@H]5CC[C@]43C)[C@H]12	84.9*	i	i	i	i	i
CC(C)(C)c1ccc(N2C(=N)SCC2=O)cc1	109.3	i	i	i	i	33*
COc1cccc(NC(=O)c2ccc(-c3ccc([N+](=O)[O-])cc3)o2)c1	83.5*	i	i	i	i	i
COc1ccc(CN2CCN(Cc3ccccc3F)CC2)c(OC)c1	95.3	i	i	-5*	i	i
O=[N+]([O-])c1ccc(-c2nc3ccc([N+](=O)[O-])cc3[nH]2)cc1	99.9	i	i	i	i	i
CCN(CC)C(=O)c1sc2nc(-c3ccccn3)[nH]c(=O)c2c1C	90.1	68*	i	i	i	i
N#CCCn1cc(/C=C2\NC(=S)N(c3ccccc3)C2=O)c(-c2ccc(F)cc2)n1	1.1*	i	i	i	i	i
CCOC(=O)Cc1csc(NC(=O)c2c(O)c3c(n(CC(C)C)c2=O)CCCC3)n1	106.4	i	i	i	i	i
CCC(C)NCCC(=O)Nc1ccc(Cl)c(S(=O)(=O)Nc2ccc(Cl)cc2)c1 (configuration not stated)	99.0	i	i	i	i	11*
CCC(C)c1ccccc1NC(=O)CN1CCN(C/C=C/c2ccccc2)CC1 (configuration not stated)	85.8	i	i	i	i	i
COc1ccc2nc3cc(Cl)ccc3c(Nc3cc(CN4CCCC4)c(O)c(CN4CCCC4)c3)c2n1	x	i	-6.6*	i	i	i
Cc1cc(C)cc(N(C(=O)Cc2cccs2)C(C(=O)NC2CCCCC2)c2ccccn2)c1 (configuration not stated)	104.9	i	i	i	i	i
Cc1cc(NC(=O)c2cccs2)n(-c2nc3ccccc3[nH]2)n1	89.3	i	i	i	i	i
CCOC(=O)[C@@H]1CCN(Cc2ccccc2)C[C@H]1c1ccccc1	103.9	i	i	-7*	i	i
Cc1ccccc1C(=O)NNC(=S)NC(=O)c1ccc(Cl)cc1Cl	118.9	249*	i	i	i	i
O=C(/C=C/c1ccccc1)N(c1ccccn1)C1CCCCC1	94.4	i	i	i	i	i
O=C(CCS(=O)(=O)c1ccc(Br)cc1)Nc1ccc(Br)cc1F	98.5	i	i	i	i	i
Cc1ccc(C(=O)C(c2ccccc2)N2Cc3ccccc3C2=N)cc1 (configuration not stated)	116.3	210*	i	i	i	i
COc1ccccc1/C=C/C(=O)OCC(=O)NC(=O)NC1CCCC1	127.4	x	x	x	x	x
C/C(=N/O)c1cc(C(C)(C)C)c(O)c(C(C)(C)C)c1	98.2	i	i	i	i	i
Cc1ccc(-c2c(C(=O)N(C)Cc3ccccc3)oc(=O)c3ccccc23)cc1	92.2	i	i	i	i	i
O=C(N/N=C/C(Cl)=C/c1ccccc1)c1ccco1	100.5	i	i	i	i	i
COc1cccc(C(=O)NN2CC(O)=C(c3nc4ccccc4s3)C2=N)c1	100.8	i	i	i	i	i
COc1ccc(NC(=O)CN(Cc2ccco2)Cc2ccco2)cc1S(=O)(=O)N1CCCCC1	99.7	x	x	x	x	x
SMILES	Pemphigus Ab inh	TRPC4 act	TRPC6 inh	TRPC4 block	TRPC6 activator	TRPC4 potent
COc1ccccc1CN1CC(C(=O)NCc2ncccc2C)CCC1=O (configuration not stated)	106.6	i	i	i	i	i
Cn1c2c(c(=O)n(C)c1=O)C(C(F)(F)F)(C(F)(F)F)N=C(CCC1CCCCC1)N2	106.3	i	i	i	i	11*
Nc1nc(-c2ccc(-n3nncc3-c3ccco3)cc2)cs1	x	i	i	-5*	i	i
CC1CCN(C(C)C(=O)Nc2ccccc2-c2ccccc2)CC1 (configuration not stated)	105.0	i	i	-7*	i	i
Nc1ccccc1-c1ccc([N+](=O)[O-])cc1	120.8	x	x	x	x	x
CCOc1ccc(N2CSC(=S)N(c3ccc(OCC)cc3)C2)cc1	76.4*	i	i	i	i	i
O=C(Cc1ccccc1)NCC(=O)N1CCC1	111.8	i	i	i	i	i
CS(=O)(=O)N1CCN(c2ccc(NC(=O)c3cc4ccccc4o3)cc2)CC1	112.2	i	i	i	i	i
S=c1[nH]nc(-c2cc3c(s2)-c2ccccc2CC3)o1	100.5	i	i	-6*	i	i
O=C(NCc1ccccc1F)C1CCCN(S(=O)(=O)N2CCOCC2)C1 (configuration not stated)	105.8	i	i	i	i	i
CC(C)(CO)NC(=O)c1ccc2c(c1)C(=O)c1ccccc1-2	95.2	i	i	i	i	11*
Cc1cccc(CCN(C(=O)c2snc(C(N)=O)c2N)C(C(=O)NCC2CCCO2)c2ccc(F)cc2)c1 (configuration not stated)	105.2	i	i	-7*	i	i
COCCN(C(=O)Cn1nnc2ccccc21)C(C(=O)NC1CCCC1)c1cccc(OC)c1OC (configuration not stated)	111.4	i	i	i	i	i
Cc1cccc2nc(CSc3ccc(Cl)cc3)cn12	103.8	i	i	-8*	i	i
COc1ccc(OC)c(-n2c(CNC3CCN(Cc4ccccc4)CC3)nc3ccccc3c2=O)c1	102.0	73*	i	i	i	i
COc1cccc(NCc2ccc([N+](=O)[O-])s2)c1	103.4	i	i	-6*	i	i
Cc1ccc(C)c2[nH]c(=O)c(CN(CC3CCCO3)C(=S)NCc3ccco3)cc12 (configuration not stated)	99.9	i	i	-6*	i	i
COc1ccc(N/N=C(/C#N)S(=O)(=O)c2nsc(C)c2C#N)cc1	x	i	i	i	i	i
COc1ccc(C(=O)/C(=C/O)N=Nc2ccc(F)cc2)cc1	-4.7*	i	i	i	i	i
Cc1cccc(C(=O)NC(=S)NNC(=O)COc2c(C)cccc2C)c1	117.2	102*	i	i	i	i
